The values below come from ChEMBL document CHEMBL5316310, “Discovery of MK-8189, a Highly Potent and Selective PDE10A Inhibitor for the Treatment of Schizophrenia” (J Med Chem, 2023).

≈ marks a conversion by molar mass, not a printed value. Calls of active or inactive are those of the source. No cut-off for these calls is given here. A value given as a limit tells only on which side of the number the result lay.

A short description of series [1]: Selectivity ratio of Ki for N-terminal GST-tagged full length human recombinant PDE8A1 expressed in baculovirus-infected Sf9 cells to Ki for human PDE10A2 transfected in human AD293 cells cytosolic fraction.
The nature of series [2]: Volume of distribution at steady state in Wistar-Hannover rat at 2 mg/kg, iv by LC-MS/MS analysis. Type of series: ADME, organism-based. To be noted: in vivo, read-out: Vdss. In outline: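 Male Wistar–Hannover rats (~300 g, n = 3) received a 2 mg/kg IV bolus through a jugular vein cannula, dosed from a 5 mg/mL solution in DMSO/PEG400 (1:1). EDTA blood was sampled from pre-dose to 24 h. Plasma was protein-precipitated with acetonitrile and analysed by positive-ion APCI LC-MS/MS. Vdss was calculated non-compartmentally as plasma clearance × mean residence time and reported as the mean.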

For series [3], the target named is Sodium channel protein type 5 subunit alpha (Homo sapiens, UniProt Q14524). The experiment in a line: Inhibition of Nav1.5 (unknown origin).
Chain of Sodium channel protein type 5 subunit alpha (Q14524 whole entry, the tested form may be a part): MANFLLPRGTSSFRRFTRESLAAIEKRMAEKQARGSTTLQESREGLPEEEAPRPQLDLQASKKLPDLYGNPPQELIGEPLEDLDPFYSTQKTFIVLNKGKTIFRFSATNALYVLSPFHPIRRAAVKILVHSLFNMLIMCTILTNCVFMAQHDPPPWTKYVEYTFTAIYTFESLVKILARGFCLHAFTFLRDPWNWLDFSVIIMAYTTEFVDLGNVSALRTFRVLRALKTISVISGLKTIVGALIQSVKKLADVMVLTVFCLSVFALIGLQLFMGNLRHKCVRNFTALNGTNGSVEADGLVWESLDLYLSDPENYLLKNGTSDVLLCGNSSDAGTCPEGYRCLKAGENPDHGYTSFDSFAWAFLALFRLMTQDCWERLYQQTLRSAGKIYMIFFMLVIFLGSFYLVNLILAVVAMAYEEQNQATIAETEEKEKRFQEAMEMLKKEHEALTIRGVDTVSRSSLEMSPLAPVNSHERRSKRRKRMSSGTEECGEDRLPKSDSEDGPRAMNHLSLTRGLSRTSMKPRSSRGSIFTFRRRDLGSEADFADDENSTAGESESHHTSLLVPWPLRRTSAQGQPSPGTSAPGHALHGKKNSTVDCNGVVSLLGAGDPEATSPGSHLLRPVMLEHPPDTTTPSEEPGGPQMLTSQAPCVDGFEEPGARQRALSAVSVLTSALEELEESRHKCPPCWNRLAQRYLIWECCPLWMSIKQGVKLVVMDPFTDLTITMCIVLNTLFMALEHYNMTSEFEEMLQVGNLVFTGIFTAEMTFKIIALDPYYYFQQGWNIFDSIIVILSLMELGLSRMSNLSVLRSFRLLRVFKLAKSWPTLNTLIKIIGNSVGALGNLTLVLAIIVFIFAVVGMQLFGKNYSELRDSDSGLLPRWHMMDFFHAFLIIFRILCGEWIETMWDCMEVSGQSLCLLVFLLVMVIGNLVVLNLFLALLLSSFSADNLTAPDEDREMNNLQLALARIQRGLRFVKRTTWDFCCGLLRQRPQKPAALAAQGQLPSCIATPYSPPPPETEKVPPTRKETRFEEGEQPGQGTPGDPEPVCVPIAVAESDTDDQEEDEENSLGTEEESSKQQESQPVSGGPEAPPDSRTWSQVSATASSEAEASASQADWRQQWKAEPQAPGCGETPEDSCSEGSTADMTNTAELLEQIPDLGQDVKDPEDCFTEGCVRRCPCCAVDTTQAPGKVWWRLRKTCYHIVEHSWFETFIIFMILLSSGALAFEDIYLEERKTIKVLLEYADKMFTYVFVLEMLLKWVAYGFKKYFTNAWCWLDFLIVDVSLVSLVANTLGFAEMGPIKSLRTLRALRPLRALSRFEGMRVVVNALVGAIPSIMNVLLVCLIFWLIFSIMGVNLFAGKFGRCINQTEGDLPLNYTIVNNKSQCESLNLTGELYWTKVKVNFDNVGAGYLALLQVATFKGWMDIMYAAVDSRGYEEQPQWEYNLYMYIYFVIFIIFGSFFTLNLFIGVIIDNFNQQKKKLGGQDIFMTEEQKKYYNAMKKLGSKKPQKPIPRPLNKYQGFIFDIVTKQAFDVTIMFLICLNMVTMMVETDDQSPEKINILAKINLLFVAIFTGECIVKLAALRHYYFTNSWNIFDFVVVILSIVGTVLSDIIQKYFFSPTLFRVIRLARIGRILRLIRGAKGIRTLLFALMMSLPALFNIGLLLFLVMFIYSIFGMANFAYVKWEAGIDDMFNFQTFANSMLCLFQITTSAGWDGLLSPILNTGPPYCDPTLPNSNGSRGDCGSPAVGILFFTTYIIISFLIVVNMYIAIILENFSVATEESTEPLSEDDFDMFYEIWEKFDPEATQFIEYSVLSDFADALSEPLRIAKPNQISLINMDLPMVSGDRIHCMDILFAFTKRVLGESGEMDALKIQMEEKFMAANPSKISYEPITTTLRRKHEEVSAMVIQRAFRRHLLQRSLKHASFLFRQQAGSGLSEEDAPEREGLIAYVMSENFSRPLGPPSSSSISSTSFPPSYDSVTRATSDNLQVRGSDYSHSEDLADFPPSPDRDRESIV
A short description of series [4]: Selectivity ratio of Ki for N-terminal GST-tagged and C-terminal His-tagged human recombinant PDE7A (122 to 456 residues) expressed in baculovirus-infected Sf9 cells to Ki for human PDE10A2 transfected in human AD293 cells cytosolic fraction.
The test system of series [5] is Rattus norvegicus. The experiment in a line: Cognitive-enhancing activity in rat assessed as improvement in novel object recognition at 0.16 to 0.25 mg/kg, po measured after 1 hr by novel object recognition test. In kind it is functional, organism-based. To be noted: dose 0.16-0.25 mg/kg. In outline:
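Novel object recognition in rats: oral dosing, then discrimination of a novel object from one seen 48 h earlier. Doses 0.08–0.25 mg/kg; donepezil 0.56 mg/kg as positive control. Groups compared with vehicle (p < 0.05). Plasma for exposure taken 1 h post dose, n = 4/group.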

The nature of series [6]: In vivo receptor occupancy at PDE10A receptor in rat striatum at 0.08 mg/kg, po measured after 1 hr. In kind it is functional. In short, it runs like this:
(§1)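 Striatal PDE10A occupancy in rats given the compound orally during the novel object recognition test. Occupancy was not measured directly but derived from plasma concentration taken 1 h post dose. n = 4/group, reported as mean (SEM).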

Series [7] is described as follows: Protein binding in rat plasma. Type of series: ADME, cell-free.
Series [8] in a line: Selectivity ratio of Ki for N-terminal GST-tagged human recombinant PDE11A4 (1 to 943 residues) expressed in baculovirus-infected Sf9 cells to Ki for human PDE10A2 transfected in human AD293 cells cytosolic fraction.
The nature of series [9]: In vivo receptor occupancy at PDE10A receptor in MK-801-induced psychosis rat model striatum at 0.75 mg/kg, po administered 1 hr prior to MK-801 administration and measured after 90 mins. Type of series: functional. As to conditions: time 2.5 hrs. In short, it runs like this:
(§2)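 Rats in the MK-801 locomotor study were dosed orally at 0.25, 0.50 or 0.75 mg/kg. Plasma was taken 2.5 h post dose and drug levels measured. Striatal PDE10A occupancy was derived from plasma concentration using the [3H]MK-8193 ex vivo occupancy relation. n = 8/group; mean (SEM).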

The target in series [10] is Voltage-gated inwardly rectifying potassium channel KCNH2 (Homo sapiens, UniProt Q12809). The series can be described thus: Displacement of MK499 from hERG. In kind it is toxicity.
Chain of Voltage-gated inwardly rectifying potassium channel KCNH2 (Q12809 whole entry): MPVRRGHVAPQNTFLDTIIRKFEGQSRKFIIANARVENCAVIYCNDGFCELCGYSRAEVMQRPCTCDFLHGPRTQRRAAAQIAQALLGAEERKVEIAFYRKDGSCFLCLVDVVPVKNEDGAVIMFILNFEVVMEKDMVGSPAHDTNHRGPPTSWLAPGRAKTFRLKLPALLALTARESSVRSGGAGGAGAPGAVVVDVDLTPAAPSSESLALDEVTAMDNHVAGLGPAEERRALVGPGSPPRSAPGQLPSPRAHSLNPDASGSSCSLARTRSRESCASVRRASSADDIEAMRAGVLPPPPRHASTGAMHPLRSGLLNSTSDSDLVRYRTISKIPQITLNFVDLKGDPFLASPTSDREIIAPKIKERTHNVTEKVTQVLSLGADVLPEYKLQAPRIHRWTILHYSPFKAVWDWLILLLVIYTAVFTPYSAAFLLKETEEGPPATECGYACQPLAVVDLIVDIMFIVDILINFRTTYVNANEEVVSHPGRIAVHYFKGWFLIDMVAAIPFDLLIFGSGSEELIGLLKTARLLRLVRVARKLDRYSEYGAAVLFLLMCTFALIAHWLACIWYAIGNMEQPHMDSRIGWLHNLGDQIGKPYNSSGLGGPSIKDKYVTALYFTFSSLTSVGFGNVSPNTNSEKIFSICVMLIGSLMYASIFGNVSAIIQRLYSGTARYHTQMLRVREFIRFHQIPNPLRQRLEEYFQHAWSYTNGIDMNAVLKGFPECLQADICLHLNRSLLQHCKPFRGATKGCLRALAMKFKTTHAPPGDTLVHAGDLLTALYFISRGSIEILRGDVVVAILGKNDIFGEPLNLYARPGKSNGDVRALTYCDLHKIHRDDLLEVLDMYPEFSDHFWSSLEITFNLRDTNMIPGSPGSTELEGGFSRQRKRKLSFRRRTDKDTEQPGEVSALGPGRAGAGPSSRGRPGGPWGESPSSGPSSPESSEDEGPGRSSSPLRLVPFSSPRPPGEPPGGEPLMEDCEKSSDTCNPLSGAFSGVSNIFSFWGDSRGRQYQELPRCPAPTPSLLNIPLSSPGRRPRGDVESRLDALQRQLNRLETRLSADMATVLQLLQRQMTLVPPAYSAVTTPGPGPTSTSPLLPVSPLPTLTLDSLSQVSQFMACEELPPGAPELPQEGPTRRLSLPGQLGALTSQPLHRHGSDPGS
Series [11] is described as follows: Selectivity ratio of Ki for N-terminal GST-tagged human recombinant PDE1A expressed in baculovirus-infected Sf9 cells to Ki for human PDE10A2 transfected in human AD293 cells cytosolic fraction.
Series [12] can be described thus: Plasma concentration in MK-801-induced psychosis rat model at 0.75 mg/kg, po administered 1 hr prior to MK-801 administration and measured after 90 mins. As to conditions: time 150 min. Type of series: ADME, organism-based. In short, it runs like this:
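Rats dosed orally, then MK-801 1 h later; locomotor activity recorded over 90 min. Plasma drawn 2.5 h post dose at end of the study and assayed for compound. n = 8/group, reported as mean (SEM).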

The target of series [13] is cAMP and cAMP-inhibited cGMP 3',5'-cyclic phosphodiesterase 10A (Homo sapiens, UniProt Q9Y233). The series can be described thus: Inhibition of human recombinant full length PDE10A.
Chain of cAMP and cAMP-inhibited cGMP 3',5'-cyclic phosphodiesterase 10A (Q9Y233 whole entry): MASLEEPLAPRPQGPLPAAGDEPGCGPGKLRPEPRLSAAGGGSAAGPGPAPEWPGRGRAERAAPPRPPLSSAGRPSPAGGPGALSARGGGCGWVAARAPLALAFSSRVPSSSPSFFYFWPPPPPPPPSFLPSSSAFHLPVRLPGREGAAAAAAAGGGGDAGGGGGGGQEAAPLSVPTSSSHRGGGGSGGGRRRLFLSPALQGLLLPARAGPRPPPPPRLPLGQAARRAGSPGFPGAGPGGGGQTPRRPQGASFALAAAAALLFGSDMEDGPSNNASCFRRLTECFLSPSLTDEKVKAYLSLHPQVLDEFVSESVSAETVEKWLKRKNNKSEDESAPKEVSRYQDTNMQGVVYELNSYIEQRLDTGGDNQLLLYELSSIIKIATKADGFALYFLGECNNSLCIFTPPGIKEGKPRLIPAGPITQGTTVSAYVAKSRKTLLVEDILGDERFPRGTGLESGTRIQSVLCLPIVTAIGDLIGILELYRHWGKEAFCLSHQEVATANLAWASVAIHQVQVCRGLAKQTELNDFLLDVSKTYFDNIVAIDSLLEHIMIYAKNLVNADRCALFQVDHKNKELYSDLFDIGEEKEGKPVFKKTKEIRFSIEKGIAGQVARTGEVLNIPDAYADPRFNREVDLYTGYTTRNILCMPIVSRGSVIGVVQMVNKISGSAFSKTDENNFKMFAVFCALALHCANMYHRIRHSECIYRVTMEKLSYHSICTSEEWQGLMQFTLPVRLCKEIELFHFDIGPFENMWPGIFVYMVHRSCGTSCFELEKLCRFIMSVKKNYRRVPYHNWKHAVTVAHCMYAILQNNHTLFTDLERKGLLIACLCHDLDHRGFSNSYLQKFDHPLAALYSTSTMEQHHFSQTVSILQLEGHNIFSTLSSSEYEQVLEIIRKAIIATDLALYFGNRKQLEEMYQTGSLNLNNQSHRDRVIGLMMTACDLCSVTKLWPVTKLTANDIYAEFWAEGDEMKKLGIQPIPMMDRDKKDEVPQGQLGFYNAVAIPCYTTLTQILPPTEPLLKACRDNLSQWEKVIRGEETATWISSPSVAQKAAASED
Series [14] in a line: Protein binding in monkey plasma assessed as unbound fraction. Type of series: ADME, cell-free, Macaca mulatta. To be noted: rhesus monkey.
Series [15] can be described thus: Oral bioavailability in Wistar-Hannover rat at 10 mg/kg. In kind it is ADME, organism-based. To be noted: in vivo. In short, it runs like this: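 Oral gavage, 5 mL/kg. Rats (n = 3 male Wistar–Hannover) received 10 mg/kg in acidified 10% Tween 80, pH 2, sampled 0.25–24 h. Rhesus (2 female, 1 male) received 5 mg/kg in 0.5% methylcellulose with 1 mol equiv HCl. Plasma quantified by LC-MS/MS. F was taken from dose-adjusted PO/IV AUC0-inf ratios versus the 2 mg/kg (rat) or 0.5 mg/kg (rhesus) IV legs; values are means of n = 3.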

A short description of series [16]: Selectivity ratio of Ki for N-terminal GST-tagged human recombinant PDE4A1A (1 to 647 residues) expressed in baculovirus-infected Sf9 cells to Ki for human PDE10A2 transfected in human AD293 cells cytosolic fraction.
Series [17] is described as follows: In vivo receptor occupancy at PDE10A receptor in rat striatum at 0.16 mg/kg, po measured after 1 hr. In kind it is functional. In short, it runs like this: as §1
Series [18] is described as follows: Solubility of compound in FaSSIF. In kind it is physicochemical. To be noted: simulated gi fluid.
Series [19] is described as follows: Toxicity in CHO cells assessed as chromosomal aberration. In kind it is cell-based, Cricetulus griseus. To be noted: chinese hamster.
Series [20] in a line: Volume of distribution at steady state in Rhesus monkey at 0.5 mg/kg, iv by LC-MS/MS analysis. Type of series: ADME, organism-based, Macaca mulatta. To be noted: in vivo, read-out: Vdss. In outline: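 Three male rhesus monkeys received a 0.5 mg/kg IV bolus into the saphenous or cephalic vein, dosed from a 5 mg/mL solution in DMSO:PEG400 (1:1). EDTA plasma was collected from pre-dose to 24 h. Samples were protein-precipitated with acetonitrile and quantified by positive-ion APCI LC-MS/MS. Vdss was obtained by non-compartmental analysis as clearance × mean residence time, and values are means (n = 3).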

Series [21] is described as follows: In vivo receptor occupancy at PDE10A receptor in MK-801-induced psychosis rat model striatum at 0.5 mg/kg, po administered 1 hr prior to MK-801 administration and measured after 90 mins. In kind it is functional. As to conditions: time 2.5 hrs. In outline:
as §2

The target in series [22] is T1, Nuclear receptor subfamily 1 group I member 2 (Homo sapiens, UniProt O75469).
T1 sequence (O75469 whole entry): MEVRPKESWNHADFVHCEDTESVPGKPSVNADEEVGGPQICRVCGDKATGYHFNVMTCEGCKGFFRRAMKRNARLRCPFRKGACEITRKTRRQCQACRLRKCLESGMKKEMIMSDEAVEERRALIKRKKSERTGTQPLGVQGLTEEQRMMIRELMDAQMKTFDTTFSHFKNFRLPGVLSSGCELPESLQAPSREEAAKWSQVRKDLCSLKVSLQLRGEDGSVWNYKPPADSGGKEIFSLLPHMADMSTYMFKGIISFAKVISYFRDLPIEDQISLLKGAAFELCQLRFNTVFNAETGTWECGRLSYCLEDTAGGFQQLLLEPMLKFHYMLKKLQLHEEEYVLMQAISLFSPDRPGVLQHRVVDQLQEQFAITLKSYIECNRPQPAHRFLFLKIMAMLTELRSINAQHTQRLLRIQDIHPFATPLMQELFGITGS
The series can be described thus: Activation of PXR (unknown origin) assessed as CYP3A4 induction. In kind it is ADME.

The nature of series [23]: Lipophilicity, log D of the compound. Type of series: physicochemical. As to conditions: octanol/water.
Series [24] can be described thus: Protein binding in human plasma. Type of series: ADME, cell-free.

For orientation: IC50 means the midpoint of a concentration-inhibition curve. In general, solubility refers to the dissolved amount per volume that the medium holds. The term EC50 denotes the concentration that produces a half-maximal response. By logD is commonly meant the decadic logarithm of the distribution of all forms, ionised or not, between an organic phase and buffer at a given pH. As for `Cc1ccc([C@H]2C[C@@H]2COc2cc(NCc3nnc(C)s3)nc(C)n2)nc1` [MK-8189], the Ratio Ki in series [1], in series [4], in series [8], in series [11] and in series [16] was more than 500000 in each case. Besides, the values for the Vd in series [2] and in series [20] were 0.93 L/kg and 1.4 L/kg, respectively. The IC50 in [3] was more than 30 µM; in series [10], 33 µM; in series [13], 0.0016 µM. Further, the outcome in [5] was Active. Also, the Occ in series [6] was 24%; in series [9] it was 50%; in series [17], 29%; in [21] it was 41%. In addition, the values for the PPB in series [7] and in series [24] were 91.8% and 96%, respectively. The concentration at 2.5 h in series [12] was 50 nM. The Fu in [14] is recorded as 8.7%. This molecule also registered a F in series [15] of 46%. In series [18], the solubility is 170 µg/mL (≈ 444 µM). The Activity result in [19] was “Non-Toxic”. Also, the EC50 in series [22] is more than 30 µM. In addition, the logD in series [23] amounted to 2.1.
